≈ marks a conversion by molar mass, not a printed value.
Experiments:
[1] = system: Candida albicans; assay: Minimum inhibitory concentration against Candida albicans using eagles minimum essential medium (EMEM); assay type: functional
Procedure, shortened: (§1)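 Candida MICs in Eagle's minimum essential medium, pH 7.0. Compounds in DMSO or ethanol were serially diluted in medium, inoculated and incubated at 37 °C under CO₂. […] The summary value is the geometric mean of the MICs across strains.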

[2] = system: Microsporum canis; assay: Minimum inhibitory concentration against Microsporum canis at a pH of 5.7 using SDB medium; assay type: functional
Procedure, shortened: (§2)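 Dermatophyte isolates tested by serial broth dilution in SDB, pH 5.7. Compound stocks in DMSO or ethanol, incubated at 27 °C, and growth read visually at 72 h. MIC is the lowest concentration with no visible growth. The summary value is the geometric mean of the MICs across the organisms.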

[3] = system: Candida tropicalis; assay: Minimum inhibitory concentration against Candida tropicalis using eagles minimum essential medium (EMEM); assay type: functional; procedure, shortened: as §1
[4] = Geometric mean for the above three species of Candida, tested in EMEM medium; assay type: functional; procedure, shortened: as §1
[5] = system: Cricetinae gen. sp.; assay: Inhibition of Vaginal Candida (C-60 strain) infection in Hamsters, estimated as Percent Area under curve at 0.05 % concentration after 4 days of administration; assay type: functional, Cricetulus griseus
Procedure, shortened: (§3)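 Hamster vaginal C. albicans infection (strains C43 or C60; 10 animals per compound). From day 5 post-infection, a cotton pellet holding 0.15 mL of 0.05% or 0.01% (w/w) compound in EtOH–PEG 400–glycerol (10:45:45) was inserted once daily for 4 or 8 days. Vaginal swabs were filtered and the filters cultured on SDA at 37 °C for 48 h. Read-out was the area under the % negative cultures versus time curve.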

[6] = system: Candida; assay: Compound is evaluated for geometric mean of MIC values of Candida species; assay type: functional; parameters: unit not given beside the values
[7] = system: Candida albicans; assay: Minimum inhibitory concentration against Candida stellatoidea using eagles minimum essential medium (EMEM); assay type: functional; procedure, shortened: as §1
[8] = system: Candida tropicalis; assay: Minimum inhibitory concentration against Candida tropicalis at a pH of 5.7 using SDB medium; assay type: functional
Procedure, shortened: (§4)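 Broth dilution in Sabouraud dextrose broth, pH 5.7. Compounds dissolved in DMSO or ethanol, serially diluted in medium, inoculated and incubated at 27 °C. Wells read visually at 48 h. MIC is the lowest concentration giving complete growth inhibition.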

[9] = system: Candida parapsilosis; assay: Minimum inhibitory concentration against Candida parapsilosis at a pH of 5.7 using SDB medium; assay type: functional; details: Lodderomyces parapsilosis; procedure, shortened: as §4
[10] = system: Trichophyton benhamiae; assay: Minimum inhibitory concentration against Trichophyton mentagrophytes at a pH of 5.7 using SDB medium; assay type: functional, Arthroderma benhamiae; procedure, shortened: as §2
[11] = system: Candida albicans; assay: Minimum inhibitory concentration against Candida albicans at a pH of 5.7 using SDB medium; assay type: functional; procedure, shortened: as §4
[12] = system: Candida albicans; assay: Minimum inhibitory concentration against Candida stellatoidea at a pH of 5.7 using SDB medium; assay type: functional; procedure, shortened: as §4
[13] = system: Trichophyton rubrum; assay: Minimum inhibitory concentration against Trichophyton rubrum at a pH of 5.7 using SDB medium; assay type: functional; procedure, shortened: as §2
[14] = system: Arthrodermataceae; assay: Compound is evaluated for geometric mean of MIC values of dermatophytes; assay type: functional; parameters: unit not given beside the values; procedure, shortened: as §2
[15] = system: Cricetinae gen. sp.; assay: Inhibition of Vaginal Candida (C-60 strain) infection in Hamsters, estimated as Percent Area under curve at 0.01 % concentration after 4 days of administration; assay type: functional, Cricetulus griseus; procedure, shortened: as §3
[16] = system: Epidermophyton floccosum; assay: Minimum inhibitory concentration against Epidermophyton floccosum at a pH of 5.7 using SDB medium; assay type: functional; procedure, shortened: as §2
[17] = system: Nannizzia gypsea; assay: Minimum inhibitory concentration against Microsporum gypseum at a pH of 5.7 using SDB medium; assay type: functional; procedure, shortened: as §2
[18] = system: Cricetinae gen. sp.; assay: Inhibition of Vaginal Candida (C-43 strain) infection in Hamsters, estimated as Percent Area under curve at 0.05 % concentration after 8 days of administration; assay type: functional, Cricetulus griseus; procedure, shortened: as §3
[19] = system: Cavia porcellus; assay: In vivo inhibition of topical Trichophyton infection in Guinea Pig after drug administration; assay type: functional
Procedure, shortened: (§5)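 Guinea pigs (5 per compound) infected with T. mentagrophytes D24 by swabbing a homogenate onto shaven, abraded skin. From day 4 post-infection, 0.25% (w/v) compound in EtOH–PEG 400–glycerol (10:45:45) was rubbed in topically twice daily for 10 days. Hair samples were cultured on SDA at 27 °C for up to 16 days. Read-outs were the % negative cultures and the day each animal became culture-negative.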

[20] = system: Cricetinae gen. sp.; assay: Inhibition of Vaginal Candida (C-60 strain) infection in Hamsters, estimated as Percent Area under curve at 0.05 % concentration after 8 days of administration; assay type: functional, Cricetulus griseus; procedure, shortened: as §3
[21] = system: Cavia porcellus; assay: In vivo inhibition of topical Trichophyton infection in Guinea Pig during drug administration; assay type: functional; procedure, shortened: as §5
[22] = species on record: Cavia porcellus; assay: Lession score which is determined as number of animals minus days to become negative; assay type: functional; procedure, shortened: as §5

Structure (SMILES) | MIC [1] [µg/mL] | MIC [2] [µg/mL] | MIC [3] [µg/mL] | Geometric mean [4] | Geometric mean [6] | MIC [7] [µg/mL] | MIC [8] [µg/mL] | MIC [9] [µg/mL] | MIC [10] [µg/mL] | MIC [11] [µg/mL] | MIC [12] [µg/mL] | MIC [13] [µg/mL] | Geometric mean [14] | MIC [16] [µg/mL] | MIC [17] [µg/mL] | other results
Fc1ccc(C2(Cn3ccnc3)OCc3ccccc32)c(F)c1 (stereo not given) | < 0.031 | 2 (≈ 6.4 µM) | < 0.031 | < 0.02 | 48 | < 0.031 | 64 (≈ 205 µM) | 0.25 (≈ 0.8 µM) | 0.5 (≈ 1.6 µM) | > 64 | > 64 | 16 (≈ 51.2 µM) | 2.5 | – | – | Inhibition [5]: 88%; Inhibition [15]: 69%
Clc1ccc(C2(Cn3ccnc3)OCc3ccccc32)c(Cl)c1 (stereo not given) | < 0.031 | < 0.031 | < 0.031 | < 0.02 | 7.2 | < 0.031 | 32 (≈ 92.7 µM) | < 0.031 | < 0.031 | 32 (≈ 92.7 µM) | 32 (≈ 92.7 µM) | < 0.031 | <0.04 | 0.063 (≈ 0.182 µM) | 0.5 (≈ 1.45 µM) | Inhibition [5]: 94%; Inhibition [15]: 78%
c1ccc(-c2ccc(C3(Cn4ccnc4)OCc4ccccc43)cc2)cc1 (stereo not given) | 0.25 (≈ 0.709 µM) | 1 (≈ 2.84 µM) | 0.063 (≈ 0.179 µM) | 0.16 | 7.2 | 0.125 (≈ 0.355 µM) | 32 (≈ 90.8 µM) | < 0.031 | < 0.031 | 32 (≈ 90.8 µM) | 16 (≈ 45.4 µM) | < 0.031 | – | < 0.031 | 8 (≈ 22.7 µM) | –
Clc1ccc(C2(Cn3ccnc3)OCCc3ccccc32)cc1 (stereo not given) | < 0.031 | 1 (≈ 3.08 µM) | < 0.031 | < 0.02 | 51 | < 0.031 | 64 (≈ 197 µM) | 2 (≈ 6.16 µM) | 0.125 (≈ 0.385 µM) | 64 (≈ 197 µM) | 64 (≈ 197 µM) | 0.25 (≈ 0.77 µM) | <0.22 | < 0.031 | 1 (≈ 3.08 µM) | –
Clc1ccc(C2(Cn3ccnc3)OCc3ccc(Cl)cc32)c(Cl)c1 (stereo not given) | < 0.031 | 0.5 (≈ 1.32 µM) | 1 (≈ 2.63 µM) | < 0.031 | <15 | < 0.031 | 8 (≈ 21.1 µM) | < 0.031 | 0.5 (≈ 1.32 µM) | 64 (≈ 169 µM) | 64 (≈ 169 µM) | 8 (≈ 21.1 µM) | 1.3 | – | – | Inhibition [5]: 64%; Inhibition [15]: 26%
Clc1ccc(CC2(Cn3ccnc3)OCc3ccccc32)cc1 (stereo not given) | 0.25 (≈ 0.77 µM) | 4 (≈ 12.3 µM) | 0.25 (≈ 0.77 µM) | 0.25 | >78 | 0.25 (≈ 0.77 µM) | > 64 | 4 (≈ 12.3 µM) | 8 (≈ 24.6 µM) | > 64 | > 64 | 8 (≈ 24.6 µM) | 4.6 | 0.25 (≈ 0.77 µM) | 32 (≈ 98.5 µM) | –
Clc1ccc(C2(Cn3ccnc3)OCc3c(Cl)cc(Cl)cc32)c(Cl)c1 (stereo not given) | 2 (≈ 4.83 µM) | 8 (≈ 19.3 µM) | 2 (≈ 4.83 µM) | 2 | 4.9 | 2 (≈ 4.83 µM) | 8 (≈ 19.3 µM) | 4 (≈ 9.66 µM) | 8 (≈ 19.3 µM) | 8 (≈ 19.3 µM) | 4 (≈ 9.66 µM) | 8 (≈ 19.3 µM) | 9.5 | – | 16 (≈ 38.6 µM) | Inhibition [18]: <30%
OC1OC(Cn2cncn2)(c2ccc(Cl)cc2)c2ccccc21 (stereo not given) | – | > 64 | – | – | – | – | > 64 | 32 (≈ 97.6 µM) | > 64 | > 64 | > 64 | 64 (≈ 195 µM) | >54 | 8 (≈ 24.4 µM) | > 64 | –
c1ccc(C2(Cn3ccnc3)OCc3ccccc32)cc1 (stereo not given) | 0.25 (≈ 0.905 µM) | 16 (≈ 57.9 µM) | 0.125 (≈ 0.452 µM) | 0.2 | 48 | 0.25 (≈ 0.905 µM) | 64 (≈ 232 µM) | 8 (≈ 28.9 µM) | 16 (≈ 57.9 µM) | 64 (≈ 232 µM) | 64 (≈ 232 µM) | 16 (≈ 57.9 µM) | <5.2 | < 0.031 | 64 (≈ 232 µM) | –
Clc1ccccc1C(c1ccccc1)(c1ccccc1)n1ccnc1 [CLOTRIMAZOLE] | – | – | – | – | – | – | – | – | – | – | – | – | – | – | – | Culture negative [19]: 87%; Inhibition [20]: 34%; Culture negative [21]: 75%; Lesion score [22]: 5
Clc1ccc(C2(Cn3cncn3)OCc3ccccc32)cc1 (stereo not given) | < 0.031 | 1 (≈ 3.21 µM) | < 0.031 | < 0.02 | 16 | < 0.031 | 64 (≈ 205 µM) | 1 (≈ 3.21 µM) | 1 (≈ 3.21 µM) | 64 (≈ 205 µM) | 32 (≈ 103 µM) | 1 (≈ 3.21 µM) | <0.57 | < 0.031 | 4 (≈ 12.8 µM) | –
